Experimental data taken from ChEMBL document CHEMBL3259728, “Design, synthesis and biological evaluation of some novel substituted quinazolines as antitumor agents” (2014).

Assays:
Format in all cases: functional
SF-268 = assay: Growth inhibition of human SF268 cells assessed as cell growth at 10^-4 M after 48 hrs by SRB assay; settings: SF-268, 48 h, read-out: Activity
NCI-H322M [1] = assay: Growth inhibition of human NCI-H322M cells assessed as cell growth at 10^-4 M after 48 hrs by SRB assay; settings: read-out: Activity
NCI-H460 = assay: Growth inhibition of human NCI-H460 cells assessed as cell growth at 10^-8 M after 48 hrs by SRB assay; settings: NCI-H460, 48 h, read-out: Activity
[2] = Growth inhibition of human HOP92 cells assessed as cell growth at 10^-8 M after 48 hrs by SRB assay; settings: HOP-92, 48 h, read-out: Activity
[3] = Growth inhibition of human UACC257 cells assessed as cell growth at 10^-5 M after 48 hrs by SRB assay; settings: UACC-257, 48 h, read-out: Activity
[4] = Growth inhibition of human SF539 cells assessed as cell growth at 10^-5 M after 48 hrs by SRB assay; settings: SF-539, 48 h, read-out: Activity
[5] = Growth inhibition of human BT549 cells assessed as cell growth at 10^-6 M after 48 hrs by SRB assay; settings: BT-549, 48 h, read-out: Activity
Summary of the method: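 Five-dose NCI panel protocol. Each dose (10^-4 to 10^-8 M, 10-fold steps) was given as 48 h continuous exposure, and protein was measured by SRB staining. Percentage growth at each level is [(Ti−Tz)/(C−Tz)]×100, where Tz is time-zero absorbance and C is untreated control.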

[6] = Growth inhibition of human Hs578T cells assessed as cell growth at 10^-6 M after 48 hrs by SRB assay; settings: Hs-578T, read-out: Activity
[7] = Growth inhibition of human NCI-ADR-RES cells assessed as cell growth at 10^-6 M after 48 hrs by SRB assay; settings: read-out: Activity
SR = assay: Growth inhibition of human SR cells assessed as cell growth at 10^-6 M after 48 hrs by SRB assay; settings: read-out: Activity
[8] = Growth inhibition of human OVCAR4 cells assessed as cell growth at 10^-7 M after 48 hrs by SRB assay; settings: OVCAR-4, 48 h, read-out: Activity
IGROV-1 [9] = assay: Cytotoxicity against human IGROV1 cells after 48 hrs by SRB assay; settings: IGROV-1, 48 h
Summary of the method: (§1)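 NCI 60-cell-line panel of human tumour lines from nine cancer types. Continuous 48 h exposure at five 10-fold dilutions from 10^-4 to 10^-8 M, with 5-FU as positive control. SRB protein stain read spectrophotometrically at time zero, untreated control and each concentration. GI50, TGI and LC50 were derived from the [(Ti−Tz)/(C−Tz)]×100 growth relations, and out-of-range values are given as > or < the tested limits.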

SF-539 = assay: Cytotoxicity against human SF539 cells after 48 hrs by SRB assay; settings: SF-539, 48 h; summary of the method: as §1
PC-3 = assay: Cytotoxicity against human PC3 cells after 48 hrs by SRB assay; settings: PC-3, 48 h; summary of the method: as §1
DU-145 = assay: Cytotoxicity against human DU145 cells after 48 hrs by SRB assay; settings: DU-145, 48 h; summary of the method: as §1
[10] = Growth inhibition of human Hs578T cells assessed as cell growth at 10^-7 M after 48 hrs by SRB assay; settings: Hs-578T, read-out: Activity
MCF7 = assay: Growth inhibition of human MCF7 cells assessed as cell growth at 10^-7 M after 48 hrs by SRB assay; settings: MCF7, 48 h, read-out: Activity
SN12C = assay: Growth inhibition of human SN12C cells assessed as cell growth at 10^-7 M after 48 hrs by SRB assay; settings: read-out: Activity
[11] = Growth inhibition of human OVCAR8 cells assessed as cell growth at 10^-7 M after 48 hrs by SRB assay; settings: OVCAR-8, 48 h, read-out: Activity
SK-MEL-28 = assay: Growth inhibition of human SK-MEL-28 cells assessed as cell growth at 10^-7 M after 48 hrs by SRB assay; settings: SK-MEL-28, 48 h, read-out: Activity
[12] = Growth inhibition of human SF539 cells assessed as cell growth at 10^-7 M after 48 hrs by SRB assay; settings: SF-539, 48 h, read-out: Activity
NCI-H322M [13] = assay: Growth inhibition of human NCI-H322M cells assessed as cell growth at 10^-7 M after 48 hrs by SRB assay; settings: read-out: Activity
[14] = Growth inhibition of human MOLT4 cells assessed as cell growth at 10^-7 M after 48 hrs by SRB assay; settings: MOLT-4, 48 h, read-out: Activity
[15] = Growth inhibition of human UO31 cells assessed as cell growth at 10^-8 M after 48 hrs by SRB assay; settings: UO-31, 48 h, read-out: Activity
HT-29 = assay: Cytotoxicity against human HT-29 cells after 48 hrs by SRB assay; settings: HT-29, 48 h; summary of the method: as §1
COLO 205 = assay: Cytotoxicity against human COLO205 cells after 48 hrs by SRB assay; settings: COLO 205, 48 h; summary of the method: as §1
CCRF-CEM = assay: Cytotoxicity against human CCRF-CEM cells after 48 hrs by SRB assay; summary of the method: as §1
MDA-MB-468 = assay: Growth inhibition of human MDA-MB-468 cells assessed as cell growth at 10^-4 M after 48 hrs by SRB assay; settings: MDA-MB-468, 48 h, read-out: Activity
IGROV-1 [16] = assay: Growth inhibition of human IGROV1 cells assessed as cell growth at 10^-4 M after 48 hrs by SRB assay; settings: IGROV-1, 48 h, read-out: Activity
[17] = read-out: LC50 (the source's name)
[18] = read-out: pLC50 (the source's name) (converted)

Question: Which growth at 100 µM (SF-268) does the source give for `Cc1ccc(-c2nc3ccc(Cl)cc3c(=O)n2/N=C/c2ccccc2)cc1` here?
Answer: 36%

Question: What about the growth at 100 µM (NCI-H322M [1]) of the same molecule?
Answer: 42%

Question: What about the growth at 0.01 µM (NCI-H460) of the same molecule?
Answer: 100%

Question: And the growth at 0.01 µM [2]?
Answer: 93%

Question: And the growth at 10 µM [3]?
Answer: 73%

Question: What about the growth at 10 µM [4] of the same molecule?
Answer: 73%

Question: What about the growth at 1 µM [5] of the same molecule?
Answer: 103%

Question: And the growth at 1 µM [6]?
Answer: 84%

Question: And the growth at 1 µM [7]?
Answer: 89%

Question: And the growth at 1 µM (SR)?
Answer: 52%

Question: What about the growth at 0.1 µM [8] of the same molecule?
Answer: 96%

Question: What about the GI50 (IGROV-1 [9]; read-out: GI50) of the same molecule?
Answer: 3.69 µM

Question: What about the CC50 (IGROV-1 [9]; [17]) of the same molecule?
Answer: > 100 µM

Question: And the TGI (IGROV-1 [9]; read-out: TGI)?
Answer: > 100 µM

Question: What about the GI50 (IGROV-1 [9]; read-out: pGI50 (converted)) of the same molecule?
Answer: 3.72 µM

Question: What about the CC50 (IGROV-1 [9]; [18]) of the same molecule?
Answer: > 100 µM

Question: And the TGI (IGROV-1 [9]; read-out: pTGI)?
Answer: > 100 µM

Question: And the GI50 (SF-539; read-out: GI50)?
Answer: > 100 µM

Question: And the CC50 (SF-539; [17])?
Answer: > 100 µM

Question: And the TGI (SF-539; read-out: TGI)?
Answer: > 100 µM

Question: And the GI50 (SF-539; read-out: pGI50 (converted))?
Answer: > 100 µM

Question: And the CC50 (SF-539; [18])?
Answer: > 100 µM

Question: What about the TGI (SF-539; read-out: pTGI) of the same molecule?
Answer: > 100 µM

Question: What about the GI50 (PC-3; read-out: GI50) of the same molecule?
Answer: 83 µM

Question: And the CC50 (PC-3; [17])?
Answer: > 100 µM

Question: What about the TGI (PC-3; read-out: TGI) of the same molecule?
Answer: > 100 µM

Question: What about the GI50 (PC-3; read-out: pGI50 (converted)) of the same molecule?
Answer: 83.2 µM

Question: What about the CC50 (PC-3; [18]) of the same molecule?
Answer: > 100 µM

Question: What about the TGI (PC-3; read-out: pTGI) of the same molecule?
Answer: > 100 µM

Question: What about the GI50 (DU-145; read-out: GI50) of the same molecule?
Answer: 58.4 µM

Question: What about the CC50 (DU-145; [17]) of the same molecule?
Answer: > 100 µM

Question: And the TGI (DU-145; read-out: TGI)?
Answer: > 100 µM

Question: And the GI50 (DU-145; read-out: pGI50 (converted))?
Answer: 58.9 µM

Question: And the CC50 (DU-145; [18])?
Answer: > 100 µM

Question: What about the TGI (DU-145; read-out: pTGI) of the same molecule?
Answer: > 100 µM

Question: And the growth at 0.1 µM [10]?
Answer: 90%

Question: And the growth at 0.1 µM (MCF7)?
Answer: 90%

Question: And the growth at 0.1 µM (SN12C)?
Answer: 92%

Question: What about the growth at 0.1 µM [11] of the same molecule?
Answer: 100%

Question: And the growth at 0.1 µM (SK-MEL-28)?
Answer: 97%

Question: What about the growth at 0.1 µM [12] of the same molecule?
Answer: 97%

Question: What about the growth at 0.1 µM (NCI-H322M [13]) of the same molecule?
Answer: 76%

Question: What about the growth at 0.1 µM [14] of the same molecule?
Answer: 96%

Question: And the growth at 0.01 µM [15]?
Answer: 77%

Question: What about the GI50 (HT-29; read-out: GI50) of the same molecule?
Answer: 60.2 µM

Question: What about the LC50 (HT-29; read-out: LC50) of the same molecule?
Answer: > 100 µM

Question: What about the TGI (HT-29; read-out: TGI) of the same molecule?
Answer: > 100 µM

Question: And the GI50 (HT-29; read-out: pGI50 (converted))?
Answer: 60.3 µM

Question: What about the LC50 (HT-29; read-out: pLC50 (converted)) of the same molecule?
Answer: > 100 µM

Question: What about the TGI (HT-29; read-out: pTGI) of the same molecule?
Answer: > 100 µM

Question: And the GI50 (COLO 205; read-out: GI50)?
Answer: 9 µM

Question: And the LC50 (concentration killing 50% of cells) (COLO 205; read-out: LC50)?
Answer: > 100 µM

Question: And the TGI (COLO 205; read-out: TGI)?
Answer: > 100 µM

Question: And the GI50 (COLO 205; read-out: pGI50 (converted))?
Answer: 8.91 µM

Question: What about the LC50 (concentration killing 50% of cells) (COLO 205; read-out: pLC50 (converted)) of the same molecule?
Answer: > 100 µM

Question: And the TGI (COLO 205; read-out: pTGI)?
Answer: > 100 µM

Question: And the GI50 (CCRF-CEM; read-out: GI50)?
Answer: > 100 µM

Question: What about the CC50 (CCRF-CEM; [17]) of the same molecule?
Answer: > 100 µM

Question: What about the TGI (CCRF-CEM; read-out: TGI) of the same molecule?
Answer: > 100 µM

Question: And the GI50 (CCRF-CEM; read-out: pGI50 (converted))?
Answer: > 100 µM

Question: What about the CC50 (CCRF-CEM; [18]) of the same molecule?
Answer: > 100 µM

Question: And the TGI (CCRF-CEM; read-out: pTGI)?
Answer: > 100 µM

Question: What about the growth at 100 µM (MDA-MB-468) of the same molecule?
Answer: 45%

Question: What about the growth at 100 µM (IGROV-1 [16]) of the same molecule?
Answer: 25%
